High-throughput results from PubChem.
Sampled rows, rich in hits. Any-hit rate of the full collection: about 3.4%.
SF-1 act – activates the human nuclear receptor SF-1; Q13285; CHO-K1 Gal4-SF-1 LBD luciferase reporter; % increase over DMSO SF-1-specific signal; activation, % at 10 µM; hit rate 1.9% among 65,000; AID 522;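 active = activation above the mean activation of all tested compounds plus 3 SD, cut at about 50% in these data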
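Assay system: CHO-K1 cells co-transfected with Gal4 DBD–human SF-1 LBD, 5xGal4 luciferase reporter; doses: 10 µM only; incubation: 20 h compound exposure at 37 °C after 1 h cell settling; signal: luciferase light emission; evaluation: percent activation versus DMSO; repeats: one test per compound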
MMP13 inh – blocks human MMP13 activity; P45452; MMP-13 fTHP FRET cleavage, Mca fluorescence; inhibition, % at 4 µM; hit rate 0.07% among 65,000; AID 570;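 active = inhibition above the mean of compound-free control plate wells plus 3 SD, cut at about 14% in these data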;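 also: 0% = DMSO wells and 100% = wells with reference MMP-13 inhibitor after basal subtraction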
JNK3 inh – inhibitors of human JNK3 kinase. purified JNK3 kinase activity, HTS. inhibition, % at 8 µM. hit rate 0.61% among 60,000; in the data active = inhibition above about 17%;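 also: 0% = DMSO and 100% = reference inhibitor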
Target sequence (P53779 whole entry, looked up): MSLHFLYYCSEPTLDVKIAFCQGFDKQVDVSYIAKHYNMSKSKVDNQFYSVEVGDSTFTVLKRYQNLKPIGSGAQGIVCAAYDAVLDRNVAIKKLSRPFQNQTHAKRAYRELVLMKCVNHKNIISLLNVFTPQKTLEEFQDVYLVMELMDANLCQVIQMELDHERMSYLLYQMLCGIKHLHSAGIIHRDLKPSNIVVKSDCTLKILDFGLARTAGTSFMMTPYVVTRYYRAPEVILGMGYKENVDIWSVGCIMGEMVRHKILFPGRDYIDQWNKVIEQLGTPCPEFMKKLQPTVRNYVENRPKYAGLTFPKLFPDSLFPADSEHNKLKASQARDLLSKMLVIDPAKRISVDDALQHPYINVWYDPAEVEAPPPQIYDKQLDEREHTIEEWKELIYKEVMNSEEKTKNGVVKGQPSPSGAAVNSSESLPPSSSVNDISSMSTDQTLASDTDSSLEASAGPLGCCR
RORa activator – RORA (human) activation; hit rate 1.5% among 65,000; AID 560; CHO-K1 Gal4-RORA LBD luciferase reporter, luminescence; percent increase over mock-subtracted basal signal; P35398; activation, % at 10 µM;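 active = activation above the mean of all tested compounds plus 3 SD, cut at about 49% in these data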;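 also: 0% = DMSO-treated RORA cells and 100% = added signal equal to DMSO minus mock-transfected cells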
ROCK2 blocker – blocks human Rho kinase 2 activity; O75116; hit rate 0.35% among 60,000; inhibition, % at 6 µM; purified ROCK2, Kinase-Glo ATP depletion luminescence; AID 604;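 active = inhibition above the screen-wide mean inhibition plus 3 SD, cut at about 18% in these data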;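 also: plate controls were DMSO wells for no effect and Y-27632 control wells after no-enzyme background subtraction for full effect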
PKA inh – PKA (human) kinase inhibition | inhibition, % at 6 µM | P17612 | hit rate 0.1% among 65,000 | PKA Kemptide phosphorylation, Kinase-Glo ATP luminescence;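 active = inhibition above the screen-wide mean inhibition plus 3 SD, cut at about 21% in these data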
The depositor's hits bear a star; . = not tested or not shown.

SMILES	SF-1 act	MMP13 inh	JNK3 inh	RORa activator	ROCK2 blocker	PKA inh
Oc1ccc(-c2nc3cnccn3c2Nc2ccc3c(c2)OCCO3)cc1	27	-4	-3	53*	2	-4
CCOC(=O)C(N)CSC1CC(=O)N(c2ccc(C(=O)OC)cc2)C1=O (stereo not drawn)	-2	-1	2	-10	-2	-8
O=C1CCc2nc3sc4c(c3c(=O)n2N1)CCCC4	10	0	-1	10	8	5
Oc1[nH]c2ccccc2c1C=Nc1ccc2c(c1)OCCO2	33	-2	35*	28	9	-3
O=C(Nc1nc(-c2ccc(S(=O)(=O)N3CCCC3)cc2)cs1)c1ccco1	3	-6	2	28	6	4
Fc1ccc2nc3[nH]c4ccccc4c3nc2c1	90*	-5	37*	39	4	0
CN(Cc1ccccc1)c1nc2c(c(=O)[nH]c(=O)n2C)n1CCOc1ccccc1	-9	2	0	2	-4	2
Cc1cc(C(F)F)n2ncc(C(=O)NCc3ccccc3C(F)(F)F)c2n1	-4	1	19*	10	-2	-4
COC(=O)c1c(NC(=O)Cc2cccs2)sc(C)c1C	-9	-1	18*	-15	2	1
Cc1ccccc1-c1nc(-c2cccnc2)no1	67*	1	6	43	6	6
COC(=O)Cn1c(=O)c2c(nc3n2CC(C)CN3c2ccc(C)c(C)c2)n(C)c1=O (stereo not drawn)	-14	-3	-3	-8	4	2
CCOC(=O)C1C2C=CC3(CN(C4CCCC4)C(=O)C13)O2 (stereo not drawn)	-13	4	5	1	0	11
CCn1c(SCC(=O)N2CCN(c3ccc(F)cc3)CC2)nnc1-c1ccncc1	4	7	-1	-3	3	11
Cc1cc(C(=O)Nc2sc3c(c2C#N)CCC(C)C3)cs1 (stereo not drawn)	33	-5	-2	91*	-1	-3
COc1ccc(-c2ccc(-c3nnn(CC(C)=O)n3)cc2)cc1	90*	-2	6	38	0	-1
COc1ccc(C2C3=C(CCCC3=O)Nc3nc4ccccc4n32)c(OC)c1OC (stereo not drawn)	1	-48	-1	2	7	12
CCOC(=O)c1cnc2cc3c(cn2c1=O)CCCC3	86*	-159	-9	27	-1	-5
CS(=O)(=O)N(CCc1ccccc1)CC(=O)N1CCc2ccccc2C1	13	1	-2	-13	6	6
O=C(Nc1ccc(Cl)cc1)N1CC=CCC1	20	1	-6	52*	-4	-5
COc1ccc(-c2nnc(SCc3nnc(-c4ccccc4)o3)n2C)cc1OC	12	-2	8	53*	9	9
O=C(c1ccco1)N1C(=O)c2cccc3cccc1c23	6	-1	5	-10	10	11
Cc1ccc2nsnc2c1S(=O)(=O)N(Cc1cc2cccc(C)c2[nH]c1=O)CC1CCCO1 (stereo not drawn)	0	-6	-3	-6	-1	-1
Cn1c(-c2ccc3c(c2)OCO3)cnc1NCc1ccccc1	68*	3	11	10	-2	-4
COc1ccc(-c2nnc(NC(=O)C(C)C)o2)cc1	10	2	-2	1	-2	-2
CCOC(=O)c1c(C)nc2c3ccccc3ccn12	76*	-2	-1	26	0	-3
SMILES	SF-1 act	MMP13 inh	JNK3 inh	RORa activator	ROCK2 blocker	PKA inh
CSc1nc2ccc3nc(NC(=O)c4cccs4)sc3c2s1	64*	-10	-2	39	8	14
O=C(NCc1ccc2c(c1)OCO2)c1cccc(C(=O)NCc2ccc3c(c2)OCO3)c1	3	21*	-3	-5	-2	-9
O=c1c2ccccc2nc(-c2ccco2)n1CCCn1ccnc1	-16	2	18*	0	12	2
CC(Sc1ccccn1)C(=O)Nc1ccccc1 (stereo not drawn)	57*	-2	5	34	-2	-3
CCOC(=O)c1cnn(-c2ccccn2)c1N	35	-1	5	53*	10	-3
O=C(NCc1ccc(Cl)cc1)c1noc2c1CCCC2	-3	7	8	-2	-5	1
CCOC(=O)N1CCN(C(=O)C2CCN(Cc3nc(-c4ccccc4C)oc3C)CC2)CC1	-12	3	-1	4	2	6
CCN(CC)C(=O)CSc1ncnc2c1nnn2-c1ccc(F)cc1	-10	-2	0	2	4	16
CCn1c(-c2ccc(N)cc2)nc2ccccc21	37	-123	2	50*	3	4
Cc1csc2nc(CSc3nc4ccccc4o3)c(Br)n12	61*	1	1	34	6	12
Cc1occc1C(=O)Nc1ccc2c(c1)CCC2	75*	0	-4	55*	-16	-7
CC(C)(C)NC(=O)C(c1ccco1)N(C(=O)Cn1nnc(-c2ccc(F)cc2)n1)c1ccccc1F (stereo not drawn)	-8	4	-1	15	1	-2
Cc1ccccc1-c1nnc(-c2ccc(Br)cc2)o1	77*	-14	-3	32	-1	3
CC1(C)CC(=O)c2sc(N3CCCCC3)nc2C1	13	2	9	36	5	6
CN(C)c1ccnc(NCc2ccccc2)c1C#N	2	-3	8	12	2	7
CCN1CCN(c2ccc(-n3c(C)nc4c(cnn4-c4ccccc4Cl)c3=O)cc2)CC1	-4	0	0	20	3	11
Cc1ccc2oc(Nc3nc(C)cc(C)n3)nc2c1	22	0	0	52*	5	6
COc1ccc(-c2cn3ccccc3n2)cc1OC	30	-178	-13	49*	-13	-9
CCOC(=O)N1CCC(NC(=O)c2ccc3c(c2)sc2nc(-c4ccc(OC)cc4)cn23)CC1	39	-12	9	23	5	4
CC1(C)Cc2c(sc3nc(SCC#N)n(C4CCCCC4)c(=O)c23)CO1	15	1	-4	-5	2	4
CCOC(=O)c1c(C)c(C(=O)Nc2ccc(N(C)C)cc2)c(C)n1CC	72*	-3	-6	54*	3	5
CCNc1nc(N)nc(Oc2ccc(C(=O)OC)cc2)n1	44	6	3	56*	4	9
Nc1nc(CSc2nc3ccccc3[nH]2)cs1	10	-2	-8	29	4	6
CC1=C(C)SC(=C(C#N)c2nnc(N3CCOCC3)n2-c2ccccc2)S1	-9	0	-9	-8	-1	14
CCOc1ccccc1NC(=O)C1CC2CCCC(C1)C2=O (stereo not drawn)	5	2	-8	-12	0	3
CCOc1ccc2nc(Nc3nc4c(c(=O)[nH]3)CCC4)nc(C)c2c1	37	3	-1	1	2	7
O=C(Nc1ccc(-c2nc3ccccc3o2)cc1)C1CCCO1 (stereo not drawn)	11	-69	7	38	-3	4
